Assay type in all cases: functional
Assay [1] relates to Staphylococcus aureus. As to the kind of experiment: Antimicrobial activity against methicillin-resistant Staphylococcus aureus NRS100 by micro-dilution method. Summed up: (§1)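 Broth microdilution MIC in cation-adjusted Mueller-Hinton II medium supplemented with 1% Tween-80 (CAMHB-T), needed to disperse the farnesol-type compounds. Compounds tested from 2 to 2048 μg/mL.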
On the technique in general: Broth dilution looks for growth in wells or tubes with falling amounts of substance.

The test system of assay [2] is Staphylococcus aureus. As to the kind of experiment: Antimicrobial activity against methicillin-resistant Staphylococcus aureus NRS123 by micro-dilution method. Summed up: as §1
Assay [3] relates to Staphylococcus aureus. Nature of the assay: Antimicrobial activity against methicillin-resistant Staphylococcus aureus NRS70 by micro-dilution method. Summed up: as §1
Assay [4] deals with Staphylococcus aureus. As to the kind of experiment: Antimicrobial activity against methicillin-susceptible Staphylococcus aureus ATCC 29213 by micro-dilution method. The procedure, abridged: as §1
Assay [5] concerns Staphylococcus aureus. As to the kind of experiment: Potentiation of ampicillin-induced antimicrobial activity against methicillin-resistant Staphylococcus aureus NRS100 relative to untreated ampicillin alone.
Assay [6] deals with Staphylococcus aureus. Nature of the assay: Potentiation of oxacillin-induced antimicrobial activity against methicillin-resistant Staphylococcus aureus NRS100 relative to untreated oxacillin alone.
For assay [7], the system named is Staphylococcus aureus. As to the kind of experiment: Potentiation of ampicillin-induced antimicrobial activity against methicillin-resistant Staphylococcus aureus NRS70 relative to untreated ampicillin alone.
Assay [8] relates to Staphylococcus aureus. Nature of the assay: Potentiation of oxacillin-induced antimicrobial activity against methicillin-resistant Staphylococcus aureus NRS70 relative to untreated oxacillin alone.
In assay [9] the test system is Staphylococcus aureus. As to the kind of experiment: Potentiation of ampicillin-induced antimicrobial activity against methicillin-susceptible Staphylococcus aureus ATCC 29213 at 1000 ug/ml (reference value: ampicillin alone MIC = 0.5 ug/ml).
The subject of assay [10] is Staphylococcus aureus. Nature of the assay: Potentiation of ampicillin-induced antimicrobial activity against methicillin-susceptible Staphylococcus aureus ATCC 29213 at 1000 ug/ml relative to ampicillin alone.
For assay [11], the system named is Staphylococcus aureus. As to the kind of experiment: Potentiation of ampicillin-induced antimicrobial activity against methicillin-resistant Staphylococcus aureus NRS100 at 1000 ug/ml (reference value: ampicillin alone MIC = 16 ug/ml).
The test system of assay [12] is Staphylococcus aureus. Nature of the assay: Potentiation of ampicillin-induced antimicrobial activity against methicillin-resistant Staphylococcus aureus NRS100 at 1000 ug/ml relative to ampicillin alone.
The test system of assay [13] is Staphylococcus aureus. As to the kind of experiment: Potentiation of ampicillin-induced antimicrobial activity against methicillin-resistant Staphylococcus aureus NRS70 at 1000 ug/ml (reference value: ampicillin alone MIC = 16 ug/ml).
Assay [14] deals with Staphylococcus aureus. Nature of the assay: Potentiation of ampicillin-induced antimicrobial activity against methicillin-resistant Staphylococcus aureus NRS70 at 1000 ug/ml relative to ampicillin alone.
In assay [15] the test system is Staphylococcus aureus. As to the kind of experiment: Potentiation of ampicillin-induced antimicrobial activity against methicillin-resistant Staphylococcus aureus NRS123 at 1000 ug/ml (reference value: ampicillin alone MIC = 12 ug/ml).
For assay [16], the system named is Staphylococcus aureus. As to the kind of experiment: Potentiation of ampicillin-induced antimicrobial activity against methicillin-resistant Staphylococcus aureus NRS123 at 1000 ug/ml relative to ampicillin alone.
For assay [17], the system named is Staphylococcus aureus. Nature of the assay: Potentiation of oxacillin-induced antimicrobial activity against methicillin-susceptible Staphylococcus aureus ATCC 29213 at 1000 ug/ml (reference value: oxacillin alone MIC = 0.4 ug/ml).
For assay [18], the system named is Staphylococcus aureus. Nature of the assay: Potentiation of oxacillin-induced antimicrobial activity against methicillin-susceptible Staphylococcus aureus ATCC 29213 at 1000 ug/ml relative to oxacillin alone.
Assay [19] deals with Staphylococcus aureus. Nature of the assay: Potentiation of oxacillin-induced antimicrobial activity against methicillin-resistant Staphylococcus aureus NRS100 at 1000 ug/ml (reference value: oxacillin alone MIC = >256 ug/ml).
Assay [20] concerns Staphylococcus aureus. Nature of the assay: Potentiation of oxacillin-induced antimicrobial activity against methicillin-resistant Staphylococcus aureus NRS100 at 1000 ug/ml relative to oxacillin alone.
For assay [21], the system named is Staphylococcus aureus. As to the kind of experiment: Potentiation of oxacillin-induced antimicrobial activity against methicillin-resistant Staphylococcus aureus NRS70 at 1000 ug/ml (reference value: oxacillin alone MIC = 32 ug/ml).
The subject of assay [22] is Staphylococcus aureus. As to the kind of experiment: Potentiation of oxacillin-induced antimicrobial activity against methicillin-resistant Staphylococcus aureus NRS70 at 1000 ug/ml relative to oxacillin alone.
The test system of assay [23] is Staphylococcus aureus. As to the kind of experiment: Potentiation of oxacillin-induced antimicrobial activity against methicillin-resistant Staphylococcus aureus NRS123 at 1000 ug/ml (reference value: oxacillin alone MIC = 24 ug/ml).
Assay [24] concerns Staphylococcus aureus. As to the kind of experiment: Potentiation of oxacillin-induced antimicrobial activity against methicillin-resistant Staphylococcus aureus NRS123 at 1000 ug/ml relative to oxacillin alone.
Assay [25] has as its system Staphylococcus aureus. Nature of the assay: Potentiation of oxacillin-induced antimicrobial activity against methicillin-resistant Staphylococcus aureus NRS70 at 1000 ug/ml by checkerboard assay. The procedure, abridged: (§2)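 Checkerboard combination of oxacillin with the farnesol-type compound. Synergy scored by the fractional inhibitory concentration index (FICI).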

Assay [26] has as its system Staphylococcus aureus. As to the kind of experiment: Potentiation of oxacillin-induced antimicrobial activity against methicillin-resistant Staphylococcus aureus NRS100 at 1000 ug/ml by checkerboard assay. Summed up: as §2
Assay [27] concerns Staphylococcus aureus. Nature of the assay: Potentiation of ampicillin-induced antimicrobial activity against methicillin-susceptible Staphylococcus aureus ATCC 29213 at 256 ug/ml (reference value: ampicillin alone MIC = 0.5 ug/ml).
The test system of assay [28] is Staphylococcus aureus. As to the kind of experiment: Potentiation of ampicillin-induced antimicrobial activity against methicillin-susceptible Staphylococcus aureus ATCC 29213 at 256 ug/ml relative to ampicillin alone.
In assay [29] the test system is Staphylococcus aureus. As to the kind of experiment: Potentiation of ampicillin-induced antimicrobial activity against methicillin-resistant Staphylococcus aureus NRS123 at 256 ug/ml (reference value: ampicillin alone MIC = 12 ug/ml).
Assay [30] has as its system Staphylococcus aureus. Nature of the assay: Potentiation of ampicillin-induced antimicrobial activity against methicillin-resistant Staphylococcus aureus NRS123 at 256 ug/ml relative to ampicillin alone.
In assay [31] the test system is Staphylococcus aureus. As to the kind of experiment: Potentiation of ampicillin-induced antimicrobial activity against methicillin-resistant Staphylococcus aureus NRS100 at 128 ug/ml (reference value: ampicillin alone MIC = 16 ug/ml).
The test system of assay [32] is Staphylococcus aureus. Nature of the assay: Potentiation of ampicillin-induced antimicrobial activity against methicillin-resistant Staphylococcus aureus NRS100 at 128 ug/ml relative to ampicillin alone.
The subject of assay [33] is Staphylococcus aureus. As to the kind of experiment: Potentiation of ampicillin-induced antimicrobial activity against methicillin-resistant Staphylococcus aureus NRS70 at 128 ug/ml (reference value: ampicillin alone MIC = 16 ug/ml).
Assay [34] relates to Staphylococcus aureus. Nature of the assay: Potentiation of ampicillin-induced antimicrobial activity against methicillin-resistant Staphylococcus aureus NRS70 at 128 ug/ml relative to ampicillin alone.
For assay [35], the system named is Staphylococcus aureus. Nature of the assay: Potentiation of oxacillin-induced antimicrobial activity against methicillin-susceptible Staphylococcus aureus ATCC 29213 at 256 ug/ml (reference value: oxacillin alone MIC = 0.4 ug/ml).
Assay [36] has as its system Staphylococcus aureus. Nature of the assay: Potentiation of oxacillin-induced antimicrobial activity against methicillin-susceptible Staphylococcus aureus ATCC 29213 at 256 ug/ml relative to oxacillin alone.
The test system of assay [37] is Staphylococcus aureus. As to the kind of experiment: Potentiation of oxacillin-induced antimicrobial activity against methicillin-resistant Staphylococcus aureus NRS123 at 256 ug/ml (reference value: oxacillin alone MIC = 24 ug/ml).
Assay [38] deals with Staphylococcus aureus. Nature of the assay: Potentiation of oxacillin-induced antimicrobial activity against methicillin-resistant Staphylococcus aureus NRS123 at 256 ug/ml relative to oxacillin alone.
Assay [39] concerns Staphylococcus aureus. As to the kind of experiment: Potentiation of oxacillin-induced antimicrobial activity against methicillin-resistant Staphylococcus aureus NRS100 at 128 ug/ml (reference value: oxacillin alone MIC = >256 ug/ml).
The subject of assay [40] is Staphylococcus aureus. Nature of the assay: Potentiation of oxacillin-induced antimicrobial activity against methicillin-resistant Staphylococcus aureus NRS70 at 128 ug/ml (reference value: oxacillin alone MIC = 32 ug/ml).
Assay [41] has as its system Staphylococcus aureus. As to the kind of experiment: Potentiation of oxacillin-induced antimicrobial activity against methicillin-resistant Staphylococcus aureus NRS70 at 128 ug/ml relative to oxacillin alone.
Assay [42] deals with Staphylococcus aureus. Nature of the assay: Potentiation of oxacillin-induced antimicrobial activity against methicillin-resistant Staphylococcus aureus NRS70 at 128 ug/ml by checkerboard assay. The procedure, abridged:
as §2

Assay [43] relates to Staphylococcus aureus. As to the kind of experiment: Potentiation of oxacillin-induced antimicrobial activity against methicillin-resistant Staphylococcus aureus NRS100 at 128 ug/ml by checkerboard assay. The procedure, abridged: as §2

Each structure is given as a SMILES string. Values after ≈ are worked out from the molar mass of the structure shown. A value given as a limit tells only on which side of the number the result lay.

For `CC(C)=CCC/C(C)=C/CC/C(C)=C/CO` [FARNESOL], the MIC – broadly, the lowest concentration found to suppress growth – against Staphylococcus aureus [1] turned out to be 2050 µg/mL (≈ 9.21 mM); in the assay on Staphylococcus aureus [2] it was 2050 µg/mL (≈ 9.21 mM); in the assay with Staphylococcus aureus [3], 2050 µg/mL (≈ 9.21 mM); in the assay on Staphylococcus aureus [4], 2050 µg/mL (≈ 9.21 mM); in the assay with Staphylococcus aureus [9], 0.5 µg/mL; in the assay on Staphylococcus aureus [11], 4 µg/mL. Further, the MIC turned out to be 4 µg/mL in the assay on Staphylococcus aureus [13]; 3 µg/mL in the assay with Staphylococcus aureus [15]; 0.5 µg/mL in the assay with Staphylococcus aureus [17]; 8 µg/mL with Staphylococcus aureus [19]; 12 µg/mL with Staphylococcus aureus [21]; 2 µg/mL with Staphylococcus aureus [23]. Besides, the “fold change (FC)” value was 24 in the assay with Staphylococcus aureus [5]; greater than 64 in the assay on Staphylococcus aureus [6]; 256 in the assay with Staphylococcus aureus [7]; 96 in the assay on Staphylococcus aureus [8]; 1 in the assay on Staphylococcus aureus [10]; 4 with Staphylococcus aureus [12]. For the same molecule, the “fold change (FC)” value was 4 in the assay on Staphylococcus aureus [14]; 4 in the assay on Staphylococcus aureus [16]; 0.8 with Staphylococcus aureus [18]; greater than 32 in the assay on Staphylococcus aureus [20]; 2.7 with Staphylococcus aureus [22]; 12 in the assay on Staphylococcus aureus [24]. The “fractional inhibitory concentration index (FICI)” value in the assay with Staphylococcus aureus [25] and in the assay with Staphylococcus aureus [26] was 0.53 - 1.13 each time.
Regarding `CC(C)=CCC/C(C)=C/CC/C(C)=C/CN`, the MIC stood at 256 µg/mL (≈ 1.16 mM) with Staphylococcus aureus [1]; 512 µg/mL (≈ 2.31 mM) against Staphylococcus aureus [2]; 256 µg/mL (≈ 1.16 mM) with Staphylococcus aureus [3]; 512 µg/mL (≈ 2.31 mM) in the assay with Staphylococcus aureus [4]; 0.2 µg/mL with Staphylococcus aureus [27]; 1 µg/mL in the assay on Staphylococcus aureus [29]. Moreover, the MIC is 8 µg/mL in the assay with Staphylococcus aureus [31]; 16 µg/mL with Staphylococcus aureus [33]; 0.5 µg/mL in the assay with Staphylococcus aureus [35]; 0.75 µg/mL with Staphylococcus aureus [37]; greater than 256 µg/mL in the assay on Staphylococcus aureus [39]; 32 µg/mL in the assay with Staphylococcus aureus [40]. For the same molecule, the “fold change (FC)” value with Staphylococcus aureus [28] came to 2.5; in the assay on Staphylococcus aureus [30], 12; with Staphylococcus aureus [32], 2; with Staphylococcus aureus [34], 1; in the assay with Staphylococcus aureus [36] it was 0.8; in the assay with Staphylococcus aureus [38], 32. In addition, the “fold change (FC)” value in the assay on Staphylococcus aureus [41] worked out at 1. In addition, the “fractional inhibitory concentration index (FICI)” value in the assay on Staphylococcus aureus [42] and with Staphylococcus aureus [43] was 0.53 - 1.13 throughout.

The values above are taken from ChEMBL document CHEMBL4184251, “Potentiation of the activity of β-lactam antibiotics by farnesol and its derivatives” (Bioorg Med Chem Lett, 2018).
